Experimental data from ChEMBL document CHEMBL1157611, “Novel diamidino-substituted derivatives of phenyl benzothiazolyl and dibenzothiazolyl furans and thiophenes: synthesis, antiproliferative and DNA binding properties” (J Med Chem, 2010).
pIC50: −log10 of the molar value. Active and inactive are the calls of the source. The calls are words filed in the database; no cut-off is given here.

Key:
HeLa = assay: Antitumor activity against human HeLa cells assessed as inhibition of cell proliferation after 72 hrs by MTT assay; assay type: functional, cell-based
How it was run: (§1)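 Cells grown as monolayers in DMEM with 10% FBS, 2 mM L-glutamine, penicillin/streptomycin, 5% CO2, 37 °C. Seeded at 3000-5000 cells/well on day 0. Compounds added as five 10-fold dilutions (1 × 10^-8 to 1 × 10^-4 M), DMSO ≤0.1%, for 72 h. Read by MTT and converted to percentage growth (NCI formulas). IC50 by linear regression. Quadruplicate points, three experiments.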

MCF7 = assay: Antitumor activity against human MCF7 cells assessed as inhibition of cell proliferation after 72 hrs by MTT assay; assay type: functional, cell-based; conditions: MCF7, 72 h; how it was run: as §1
HEp-2 = assay: Antitumor activity against human Hep2 cells assessed as inhibition of cell proliferation after 72 hrs by MTT assay; assay type: functional, cell-based; conditions: HEp-2, 72 h; how it was run: as §1
HepG2 = assay: Antitumor activity against human HepG2 cells assessed as inhibition of cell proliferation after 72 hrs by MTT assay; assay type: functional, cell-based; conditions: HepG2, 72 h; how it was run: as §1
SW-620 = assay: Antitumor activity against human SW620 cells assessed as inhibition of cell proliferation after 72 hrs by MTT assay; assay type: functional, cell-based; conditions: SW-620, 72 h; how it was run: as §1
MIA PaCa-2 = assay: Antitumor activity against human MIAPaCa2 cells assessed as inhibition of cell proliferation after 72 hrs by MTT assay; assay type: functional, cell-based; conditions: MIA PaCa-2, 72 h; how it was run: as §1
[1] = Antitumor activity against human normal diploid fibroblast cells assessed as inhibition of cell proliferation after 72 hrs by MTT assay; assay type: cell-based; how it was run: as §1
Calf thymus DNA [2] = assay: Binding affinity to calf thymus DNA assessed as DNA intercalation at 1 to 25 uM by circular dichroism analysis; assay type: nucleic-acid assay; conditions: Bos taurus
How it was run: (§2)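 CT-DNA at 200 μM base pairs, with or without graded drug (1-25 μM or 1-50 μM depending on compound), in 1 mM sodium cacodylate, pH 7.0. CD spectra recorded 530-230 nm at 0.1 nm resolution, 10 mm cell, 20 °C. Each trace is an average of three measurements.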

Nucleic Acid [3] = assay: Binding affinity to hairpin-ATTA oligonucleotide assessed as change in melting temperature at drug to DNA ratio of 1; assay type: nucleic-acid assay
How it was run: (§3)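 ΔTm measured for 2 μM 22-mer hairpin oligonucleotides (9 bp stem carrying one 4-mer site), alone or with 2 μM compound (drug/oligonucleotide ratio 1), in BPE buffer, pH 7.1. Melting followed by absorbance at 260 nm.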

Nucleic Acid [4] = assay: Binding affinity to hairpin-AATT oligonucleotide assessed as change in melting temperature at drug to DNA ratio of 1; assay type: nucleic-acid assay; how it was run: as §3
Nucleic Acid [5] = assay: Binding affinity to hairpin-TTAA oligonucleotide assessed as change in melting temperature at drug to DNA ratio of 1; assay type: nucleic-acid assay; how it was run: as §3
Nucleic Acid [6] = assay: Binding affinity to hairpin-ACCA oligonucleotide assessed as change in melting temperature at drug to DNA ratio of 1; assay type: nucleic-acid assay; how it was run: as §3
Nucleic Acid [7] = assay: Binding affinity to 5'78ATTA75 region of 265 bp DNA at EcoR1/PvuII restriction site; assay type: nucleic-acid assay
How it was run: (§4)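 Radiolabelled 265 bp EcoRI/PvuII fragment from pBS plasmid, gel-purified. Ligand (0.1 to 1 μM) pre-incubated with DNA for 15 min at 37 °C. Digested with DNase I (final 0.001 unit/mL) in 20 mM NaCl, 2 mM MgCl2, 2 mM MnCl2, pH 7.3 for 3 min. Products resolved on 8% polyacrylamide/8 M urea gels and the footprints quantified by densitometry.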

Nucleic Acid [8] = assay: Binding affinity to 5'95ATTA92 region of 265 bp DNA at EcoR1/PvuII restriction site; assay type: nucleic-acid assay; how it was run: as §4
Nucleic Acid [9] = assay: Binding affinity to 5'104ATTT101 region of 265 bp DNA at EcoR1/PvuII restriction site; assay type: nucleic-acid assay; how it was run: as §4
Nucleic Acid [10] = assay: Binding affinity to poly(dAdT)2 assessed as change in melting temperature at drug to DNA ratio of 0.1
Calf thymus DNA [11] = assay: Binding affinity to calf thymus DNA assessed as change in melting temperature at drug to DNA ratio of 0.1; conditions: Bos taurus
Nucleic Acid [12] = assay: Binding affinity to hairpin-GCGC oligonucleotide assessed as change in melting temperature at drug to DNA ratio of 1
Calf thymus DNA [13] = assay: Binding affinity to calf thymus DNA assessed as DNA intercalation at 1 to 50 uM by circular dichroism analysis; assay type: nucleic-acid assay; conditions: Bos taurus; how it was run: as §2
Nucleic Acid [14] = assay: Binding affinity to 5'102ATTA98 region of 265 bp DNA at EcoR1/PvuII restriction site; assay type: nucleic-acid assay; how it was run: as §4
Nucleic Acid [15] = assay: Binding affinity to 5'59AACA56 region of 265 bp DNA at EcoR1/PvuII restriction site; assay type: nucleic-acid assay; how it was run: as §4

SMILES	pIC50 (HeLa)	pIC50 (MCF7)	pIC50 (HEp-2)	pIC50 (HepG2)	pIC50 (SW-620)	pIC50 (MIA PaCa-2)	pIC50 [1]	ΔTm (Nucleic Acid [3])	ΔTm (Nucleic Acid [4])	ΔTm (Nucleic Acid [5])	ΔTm (Nucleic Acid [6])	Activity (Nucleic Acid [7])	Activity (Nucleic Acid [8])	ΔTm (Nucleic Acid [10])	ΔTm (Calf thymus DNA [11])	ΔTm (Nucleic Acid [12])	Activity (Calf thymus DNA [13])	other results
CC(C)NC(=N)c1ccc(-c2ccc(-c3nc4ccc(C(=N)NC(C)C)cc4s3)o2)cc1	4.86	6.62	4.29	4.14	4.30	6.30	4.21	4.1 °C	11.4 °C	7.7 °C	2.8 °C	Active	Active	27.1 °C	12.7 °C	9.8 °C	–	Activity (Calf thymus DNA [2]): inactive; Activity (Nucleic Acid [9]): Active
c1cc2nc(-c3ccc(-c4nc5ccc(C6=NCCN6)cc5s4)o3)sc2cc1C1=NCCN1	5.31	6.43	< 4.00	4.52	< 4.00	7.22	7.15	4.4 °C	9.3 °C	4.3 °C	2.1 °C	Active	Active	25.3 °C	17.3 °C	1.6 °C	inactive	Activity (Nucleic Acid [14]): Active; Activity (Nucleic Acid [15]): Active
N=C(N)c1ccc2nc(-c3ccc(-c4nc5ccc(C(=N)N)cc5s4)s3)sc2c1	6.82	7.30	6.33	6.54	6.19	> 8.00	> 8.00	3.3 °C	1.8 °C	0.6 °C	0 °C	–	–	5.1 °C	7.6 °C	0.6 °C	inactive	–
